Laboratory results from ChEMBL document CHEMBL4400518, “Synthesis, antimicrobial and cytotoxic activities, and molecular docking studies of N-arylsulfonylindoles containing an aminoguanidine, a semicarbazide, and a thiosemicarbazide moiety” (Eur J Med Chem, 2019).
Converted amounts (≈) assume the structure as drawn.

Legend:
Staphylococcus aureus [1] = assay: Antibacterial activity against Staphylococcus aureus CMCC(B) 26003 measured after 24 hrs by ELISA; format: functional; conditions: CMCC(B) 26003, 24 h
Outline: (§1)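 Broth microdilution MIC. Mid-log bacteria in MHB or TSB diluted 1000-fold, inoculated at 10^5 CFU/mL. Compounds added from DMSO stocks; final DMSO at most 0.05%. Incubation 24 h at 37 °C. Growth read as absorbance at 630 nm. MIC taken as the lowest concentration giving complete growth inhibition. Three independent experiments.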

Staphylococcus aureus [2] = assay: Antibacterial activity against Staphylococcus aureus CMCC 25923 measured after 24 hrs by ELISA; format: functional; conditions: CMCC 25923, 24 h; outline: as §1
Streptococcus pyogenes = assay: Antibacterial activity against Streptococcus pyogenes CMCC 32067 measured after 24 hrs by ELISA; format: functional; conditions: CMCC 32067, 24 h; outline: as §1
Streptococcus pneumoniae = assay: Antibacterial activity against Streptococcus pneumoniae CMCC 31968 measured after 24 hrs by ELISA; format: functional; conditions: CMCC 31968, 24 h
Enterococcus faecalis = assay: Antibacterial activity against Enterococcus faecalis CMCC 29212 measured after 24 hrs by ELISA; format: functional; conditions: CMCC 29212, 24 h; outline: as §1
Bacillus subtilis = assay: Antibacterial activity against Bacillus subtilis CMCC 63501 measured after 24 hrs by ELISA; format: functional; conditions: CMCC 63501, 24 h; outline: as §1
Escherichia coli [3] = assay: Antibacterial activity against Escherichia coli CMCC 25922 measured after 24 hrs by ELISA; format: functional; conditions: CMCC 25922, 24 h; outline: as §1
Escherichia coli [4] = assay: Antibacterial activity against Escherichia coli CMCC 44568 measured after 24 hrs by ELISA; format: functional; conditions: CMCC 44568, 24 h; outline: as §1
Pseudomonas aeruginosa [5] = assay: Antibacterial activity against Pseudomonas aeruginosa CMCC 27853 measured after 24 hrs by ELISA; format: functional; conditions: CMCC 27853, 24 h; outline: as §1
Pseudomonas aeruginosa [6] = assay: Antibacterial activity against Pseudomonas aeruginosa CMCC 10104 measured after 24 hrs by ELISA; format: functional; conditions: CMCC 10104, 24 h; outline: as §1
Staphylococcus aureus [7] = assay: Antibacterial activity against methicillin-resistant Staphylococcus aureus ATCC 43300 measured after 24 hrs by ELISA; format: functional; conditions: ATCC 43300, 24 h
Outline: (§2)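 Broth serial dilution MIC. Mid-log bacteria in Mueller-Hinton or Tryptone Soya broth, diluted 1000-fold and inoculated at 10^5 CFU/mL. Compounds from DMSO stock, final DMSO ≤0.05%. Incubated 24 h at 37 °C; growth read as absorbance at 630 nm. MIC is the lowest concentration giving complete growth inhibition. Three independent experiments.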

Staphylococcus aureus [8] = assay: Antibacterial activity against methicillin-resistant Staphylococcus aureus ATCC 33591 measured after 24 hrs by ELISA; format: functional; conditions: ATCC 33591, 24 h; outline: as §2
Escherichia coli [9] = assay: Antibacterial activity against multidrug-resistant Escherichia coli ATCC BAA-196 measured after 24 hrs by ELISA; format: functional; conditions: ATCC BAA-196, 24 h; outline: as §2
Pseudomonas aeruginosa [10] = assay: Antibacterial activity against multidrug-resistant Pseudomonas aeruginosa ATCC BAA-2111 measured after 24 hrs by ELISA; format: functional; conditions: ATCC BAA-2111, 24 h; outline: as §2
[11] = Cytotoxicity against human A590 cells measured after 48 hrs by CCK8 assay; format: functional, cell-based
Outline: (§3)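 Cells kept in DMEM with 10% FBS and penicillin-streptomycin at 37 °C, 5% CO2. About 1×10^4 cells per well attached for 24 h, then exposed for 48 h to 0.3, 1, 3, 10, 30 and 100 µmol/L of compound, in triplicate wells. CCK-8 added for 3 h, OD read at 450 nm. IC50 is the concentration inhibiting growth by 50%.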

SGC-7901 = assay: Cytotoxicity against human SGC7901 cells measured after 48 hrs by CCK8 assay; format: functional, cell-based; conditions: SGC-7901, 48 h; outline: as §3
HEK-293T = assay: Cytotoxicity against HEK293T cells measured after 48 hrs by CCK8 assay; format: cell-based; conditions: Homo sapiens; outline: as §3
[12] = Selectivity index, ratio of IC50 for HEK293T cells to MIC for Staphylococcus aureus CMCC(B) 26003; format: toxicity; conditions: human, read-out: Selectivity Index
[13] = Selectivity index, ratio of IC50 for HEK293T cells to MIC for Staphylococcus aureus CMCC 25923; format: toxicity; conditions: human, read-out: Selectivity Index
[14] = Selectivity index, ratio of IC50 for HEK293T cells to MIC for Streptococcus pyogenes CMCC 32067; format: toxicity; conditions: human, read-out: Selectivity Index
[15] = Selectivity index, ratio of IC50 for HEK293T cells to MIC for Streptococcus pneumoniae CMCC 31968; format: toxicity; conditions: human, read-out: Selectivity Index
[16] = Selectivity index, ratio of IC50 for HEK293T cells to MIC for Enterococcus faecalis CMCC 29212; format: toxicity; conditions: human, read-out: Selectivity Index
[17] = Selectivity index, ratio of IC50 for HEK293T cells to MIC for Bacillus subtilis CMCC 63501; format: toxicity; conditions: human, read-out: Selectivity Index
[18] = Selectivity index, ratio of IC50 for HEK293T cells to MIC for Escherichia coli CMCC 25922; format: toxicity; conditions: human, read-out: Selectivity Index
[19] = Selectivity index, ratio of IC50 for HEK293T cells to MIC for Escherichia coli CMCC 44568; format: toxicity; conditions: human, read-out: Selectivity Index
[20] = Selectivity index, ratio of IC50 for HEK293T cells to MIC for Pseudomonas aeruginosa CMCC 27853; format: toxicity; conditions: human, read-out: Selectivity Index
[21] = Selectivity index, ratio of IC50 for HEK293T cells to MIC for Pseudomonas aeruginosa CMCC 10104; format: toxicity; conditions: human, read-out: Selectivity Index
[22] = Selectivity index, ratio of IC50 for HEK293T cells to MIC for methicillin-resistant Staphylococcus aureus ATCC 43300; format: toxicity; conditions: human, read-out: Selectivity Index
[23] = Selectivity index, ratio of IC50 for HEK293T cells to MIC for methicillin-resistant Staphylococcus aureus ATCC 33591; format: toxicity; conditions: human, read-out: Selectivity Index
[24] = Selectivity index, ratio of IC50 for HEK293T cells to MIC for multidrug-resistant Escherichia coli ATCC BAA-196; format: toxicity; conditions: human, read-out: Selectivity Index
[25] = Selectivity index, ratio of IC50 for HEK293T cells to MIC for multidrug-resistant Pseudomonas aeruginosa ATCC BAA-2111; format: toxicity; conditions: human, read-out: Selectivity Index

Row | Compound | MIC (Staphylococcus aureus [1]) [µM] | MIC (Staphylococcus aureus [2]) [µM] | MIC (Streptococcus pyogenes) [µM] | MIC (Streptococcus pneumoniae) [µM] | MIC (Enterococcus faecalis) [µM] | MIC (Bacillus subtilis) [µM] | MIC (Escherichia coli [3]) [µM] | MIC (Escherichia coli [4]) [µM] | MIC (Pseudomonas aeruginosa [5]) [µM] | MIC (Pseudomonas aeruginosa [6]) [µM] | MIC (Staphylococcus aureus [7]) [µM] | MIC (Staphylococcus aureus [8]) [µM] | MIC (Escherichia coli [9]) [µM] | MIC (Pseudomonas aeruginosa [10]) [µM] | IC50 [11] [µM] | IC50 (SGC-7901) [µM] | IC50 (HEK-293T) [µM] | selectivity ratio [12] | selectivity ratio [13] | selectivity ratio [14] | further results
1 | N=C(N)N/N=C\c1cn(S(=O)(=O)c2ccccc2)c2ccc(Br)cc12 | 153 (≈ 64.2 µg/mL) | 2.37 (≈ 0.996 µg/mL) | 305 (≈ 128 µg/mL) | > 305 | 19.1 (≈ 8.02 µg/mL) | 4.77 (≈ 2 µg/mL) | 9.55 (≈ 4.01 µg/mL) | 1.19 (≈ 0.5 µg/mL) | > 305 | 9.55 (≈ 4.01 µg/mL) | 2.39 (≈ 1 µg/mL) | 2.39 (≈ 1 µg/mL) | 2.39 (≈ 1 µg/mL) | > 76.4 | 14.7 | 3.06 | 71.6 | 0.47 | 30.2 | 0.23 | selectivity ratio [15]: < 0.23; selectivity ratio [16]: 3.75; selectivity ratio [17]: 15; selectivity ratio [18]: 7.5; selectivity ratio [19]: 60.2; selectivity ratio [20]: < 0.23; selectivity ratio [21]: 7.5; selectivity ratio [22]: 30; selectivity ratio [23]: 30; selectivity ratio [24]: 30; selectivity ratio [25]: < 0.94
2 | Cc1onc(-c2ccccc2)c1C(=O)N[C@@H]1C(=O)N2[C@@H]1SC(C)(C)[C@@H]2C(=O)O [OXACILLIN] | 0.31 (≈ 0.124 µg/mL) | 0.31 (≈ 0.124 µg/mL) | > 319 | > 319 | 319 (≈ 128 µg/mL) | > 319 | 319 (≈ 128 µg/mL) | > 319 | > 319 | > 319 | 160 (≈ 64.1 µg/mL) | 19.9 (≈ 8.01 µg/mL) | – | – | – | – | – | – | – | – | –
3 | Cc1ccc(S(=O)(=O)n2cc(/C=N\NC(=N)N)c3cc(Br)ccc32)cc1 | 2.31 (≈ 1 µg/mL) | 2.31 (≈ 1 µg/mL) | > 296 | > 296 | 9.24 (≈ 4.01 µg/mL) | 2.31 (≈ 1 µg/mL) | 9.24 (≈ 4.01 µg/mL) | 2.31 (≈ 1 µg/mL) | > 296 | > 296 | 1.15 (≈ 0.499 µg/mL) | 1.15 (≈ 0.499 µg/mL) | 1.15 (≈ 0.499 µg/mL) | > 73.9 | 15.1 | 4 | 73.5 | 31.8 | 31.8 | < 0.24 | selectivity ratio [15]: < 0.25; selectivity ratio [16]: 7.95; selectivity ratio [17]: 31.8; selectivity ratio [18]: 7.95; selectivity ratio [19]: 31.8; selectivity ratio [20]: < 0.25; selectivity ratio [21]: < 0.25; selectivity ratio [22]: 63.9; selectivity ratio [23]: 63.9; selectivity ratio [24]: 63.9; selectivity ratio [25]: < 0.99
4 | COc1c(N2C[C@@H]3CCCN[C@@H]3C2)c(F)cc2c(=O)c(C(=O)O)cn(C3CC3)c12 [MOXIFLOXACIN] | 0.31 (≈ 0.124 µg/mL) | 0.31 (≈ 0.124 µg/mL) | > 319 | > 319 | – | – | 0.31 (≈ 0.124 µg/mL) | 0.31 (≈ 0.124 µg/mL) | – | 9.98 (≈ 4.01 µg/mL) | 1.25 (≈ 0.502 µg/mL) | 0.62 (≈ 0.249 µg/mL) | 1.25 (≈ 0.502 µg/mL) | – | – | – | – | – | – | – | –
5 | Cc1ccc(S(=O)(=O)n2cc(/C=N\NC(N)=O)c3cc(Br)ccc32)cc1 | 295 (≈ 128 µg/mL) | > 295 | > 295 | > 295 | > 295 | 9.22 (≈ 4.01 µg/mL) | > 295 | > 295 | > 295 | > 295 | – | – | – | – | – | – | – | – | – | – | –
